Sampled rows, rich in hits. Any-hit rate of the full collection: about 4.9%.
NF-kB expr up: activators of NF-kB expression in neurons, primary screen, cell-based, HTS. human neuronal cells, NF-kB reporter expression; stronger effect = higher value. fold change at 12.5 µM. 190,000 compounds, 1.6% hits; in the data active means fold change above about 3.3
STAT3 act: IL-6 driven STAT3 reporter potentiators, primary screen, U3A cells, luciferase, luminescence, MLSCN library; 190,000 compounds, 0.91% hits; activation (% of control), % at 5.6 µM; AID 871, 2007; IL-6 STAT3-luciferase reporter; 100% = signal with IL-6 EC80 alone;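 active means activation above the screen-wide mean of compound activation plus 3 SD, cut at about 130% in these data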;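 further: 0% = background luminescence of wells with medium and substrate only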
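Test system: Human STAT1-deficient U3A cells with stable STAT3-luciferase reporter | Also added: Interleukin-6, 33 ng/mL | Timing: Compound pre-incubation 1 h before IL-6, then 6 h stimulation at 37 °C | Technique: Luciferase reporter luminescence | Read-out: Percent of IL-6-only median luminescence | Benchmarks: IL-6-only wells as 100% reference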
STAT1 inh: STAT1 signaling inhibitors, primary screen, cell-based, HTS, luciferase reporter; inhibition, % at 5.5 µM; AID 920, 2007; NIH 3T3 STAT1-luciferase reporter, IFN-gamma, luminescence; 200,000 compounds, 0.35% hits;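 active means inhibition above a set limit, the mean inhibition across all tested compounds plus 3 SD, cut at about 34% in these data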;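 further: 0% = IFN-gamma with DMSO and 100% = IFN-gamma with 300 µM nifuroxazide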
STAT1 act: STAT1 signaling activators, primary screen, cell-based, HTS, luciferase reporter; NIH 3T3 STAT1-luciferase reporter, IFN-gamma, luminescence; 100% = IFN-gamma alone, no compound; activation (% of control), % at 5.5 µM; 200,000 compounds, 2.6% hits;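 active means activation above the screen-wide mean activation plus 3 SD, cut at about 130% in these data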;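 further: raw ratio to IFN-gamma control signal so 100% means no change and 0% no light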
STAT3 inh: IL-6 driven STAT3 reporter inhibitors, primary screen, U3A cells, luciferase, luminescence, MLSCN library | IL-6 STAT3-luciferase reporter; host cell line lacks STAT1 | inhibition, % at 5.5 µM | 190,000 compounds, 0.89% hits | AID 862, 2007;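 active means inhibition above the mean inhibition across all screened compounds plus 3 SD, cut at about 44% in these data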;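 further: 0% = DMSO only wells and 100% = 100 µM nifuroxazide control wells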
APP 5'UTR act: activators of APP 5'UTR luciferase reporter, primary screen, SH-SY5Y cells | activation, % at 2 µM | 190,000 compounds, 1% hits | SH-SY5Y APP 5'UTR luciferase reporter, luminescence; zero percent = DMSO vehicle wells;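 active means activation above a set limit, based on mean plus 3 SD of controls, cut at about 140% in these data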
* marks the source's active call; other numbers are inactive results; x = no result shown.

SMILES	NF-kB expr up	STAT3 act	STAT1 inh	STAT1 act	STAT3 inh	APP 5'UTR act
COc1cccc(NC(=O)c2cnsn2)c1	1.38	100.2	-12.7	111.6	0.0	-0.6
CCOC(=O)C(C)Sc1ncnc2c1nnn2-c1ccc(F)cc1 (configuration not stated)	1.76	93.0	-35.2	131.9*	8.9	10.2
Nc1ccc2c(c1)C/C(=C/c1ccco1)C2=O	1.02	100.6	-125.7	210.2*	-0.5	188.6*
O=C(Nc1cccc(Cl)c1)Nc1ccc2c(c1)OCO2	2.24	106.6	-24.6	122.6	-2.9	92.7
COc1ccc2c(c1)CC/C(=C/c1ccco1)C2=O	8.13*	70.1	-37.0	132.7*	37.7	181.2*
Nc1[nH]nc2nc(NCc3ccccc3)c3c(c12)CCN(Cc1ccccc1)C3	4.29*	111.6	-10.7	111.3	-6.8	1.8
O=C(NC12CC3CC(CC(C3)C1)C2)N(Cc1ccccc1)Cc1ccncc1	x	112.3	0.8	99.7	-7.6	18.4
Cc1ccc(-n2ncc3c(NCc4ccccc4)ncnc32)cc1	1.53	106.8	-40.0	136.5*	-2.7	53.5
Nc1ccc2nc(SCc3cccc(F)c3)sc2c1	6.11*	108.8	-26.8	125.1	-5.1	53.4
COc1ccc(/C=N/NC(=O)c2cccc(OC(F)(F)C(F)F)c2)cc1O	1.04	99.0	4.1	96.4	3.9	7.6
CCOc1ccccc1C1CC(=O)Nc2cc3c(cc21)OCO3 (configuration not stated)	2.2	93.9	4.1	96.3	9.0	-90.3
C=CCn1c(COc2ccc(Cl)cc2)nnc1SCC(=O)c1c(N)n(C)c(=O)n(C)c1=O	1.1	94.3	-3.3	102.7	10.8	-26.0
COc1cc(/C=N/NC(=O)c2ccoc2C)cc(OC)c1O	1.12	100.3	-39.0	134.6*	-2.9	-1.8
CSc1ccccc1NC(=O)C(=O)c1c[nH]c2ccccc12	1.53	129.5	-56.8	148.6*	-26.5	34.1
Cc1ccnc(NC(=O)Nc2ccc3c(c2)OCO3)c1	4.87*	67.2	-50.2	146.0*	41.5	143.8*
CC(=O)Oc1ccc(C)cc1-n1nc2ccccc2n1	3.49*	90.8	-16.9	115.4	14.8	104.5
O=C(Nc1nc2ccccc2[nH]1)c1ccccc1	3.22	69.6	5.6	94.8	39.7	214.2*
O=C(CCCc1cccs1)Nc1nc2c(s1)CCCC2	2.2	133.2*	-6.8	106.3	-35.6	52.4
Cc1ccccc1NC(=O)Nc1ccccc1Br	1.32	83.3	-1.1	101.0	24.9	8.8
O=c1c2ccccc2nc2c3ccccc3cnn12	1.72	87.0	-36.8	134.5*	19.4	35.1
COc1ccc(C(=O)C2CCCN(C(=O)/C=C/c3ccccn3)C2)c(C)c1 (configuration not stated)	x	100.4	5.5	93.4	4.6	13.4
Cc1cc(C(=O)CSc2nc3ccccc3c(=O)n2C)c(C)n1CC1CCCO1 (configuration not stated)	0.58	31.9	38.2*	63.9	81.5*	-16.6
OCCC1CN(Cc2ccon2)CCN1Cc1ccc(F)c(F)c1 (configuration not stated)	0.99	102.0	-2.8	101.1	2.2	-6.0
COc1ccccc1NC(=O)CSc1nnc(-c2ccncc2)o1	1.09	104.0	-6.6	106.1	-0.7	17.8
COC(=O)c1ccc(NC(=O)c2cccc(C)c2[N+](=O)[O-])cc1	1.22	95.6	-10.4	107.8	8.9	-12.7
SMILES	NF-kB expr up	STAT3 act	STAT1 inh	STAT1 act	STAT3 inh	APP 5'UTR act
COc1ccc(-c2nc(-c3cccc(C)c3)no2)cc1OC	2.75	97.8	-45.9	137.9*	5.8	3.2
Cc1ccccc1C(=O)O/N=C(\N)c1cccc([N+](=O)[O-])c1	3.21	128.2	-43.4	139.1*	-20.6	88.6
C=CCOc1c(Br)cc(/C=N/Nc2ccc(C(=O)O)cc2)cc1OCC	2.06	96.3	-27.3	124.1	8.1	104.5
COc1ccc(-c2cc(-c3ccccc3)c(C#N)c(S(C)(=O)=O)n2)cc1	6.34*	100.0	-7.4	106.8	1.5	9.6
COc1ccc2nc(NC(=O)CSc3nnnn3C)sc2c1	2.18	93.9	-47.5	142.0*	11.4	59.9
CCOCCCNC(=O)c1cc2c(-c3ccc(Cl)cc3)nn(C)c2s1	0.59	135.5*	1.0	99.1	-32.4	4.4
O=C(COc1ccccc1)Nc1nccs1	3.16	81.3	-27.2	121.8	24.3	128.5
CC(C)(C)C(=O)NC(=S)NNC(=O)c1ccc(-c2ccccc2)cc1	0.68	87.5	-8.7	108.2	22.4	-67.2
CC1(C)CC(=O)C2=C(C1)OC1=C(C(=O)CC(C)(C)C1)C2c1ccc(O)cc1O	6.18*	99.0	-15.6	114.2	5.4	-41.4
Oc1ccc(-c2csc(Nc3ncccn3)n2)cc1	9.11*	83.3	-49.5	146.0*	23.9	173.1*
COc1cc(C(=O)Oc2c(CN3CCOCC3)cc(Cl)c3cccnc23)cc(OC)c1OC	3.76*	105.6	-5.5	104.9	2.5	-39.3
Cc1cccc(NC(=O)c2n[nH]c([N+](=O)[O-])c2Br)c1C	4.07*	77.1	-27.1	123.1	32.5	132.4
COc1ccc(/C=C/C(=O)c2ccc3c(c2)OCO3)c(OC)c1	3.16	97.6	-33.1	129.3*	7.2	152.5*
CC(Sc1ccccc1)C(=O)NN=C1CCCCCCC1 (configuration not stated)	1.17	99.0	1.9	97.4	12.3	24.2
Cc1ccc(/C=C/C(=O)Nc2nccs2)o1	3.17	100.2	-54.1	148.3*	2.4	79.3
O=C(CNS(=O)(=O)/C=C/c1ccccc1)OC1CCOC1=O (configuration not stated)	0.92	104.9	-1.8	101.5	-4.2	15.3
O=C(NCc1ccccc1)c1cccc(COc2cc(Cl)ccc2Cl)c1	1.52	108.6	-38.5	135.2*	-11.8	21.2
CCOc1ccc(NC(=O)c2ccc(CC)s2)c([N+](=O)[O-])c1	1.81	99.5	-39.4	132.9*	5.5	78.6
O=C(Cn1cc(F)c(=O)[nH]c1=O)NCCO	1.01	103.5	-1.6	100.8	-1.8	122.4
N#C/C(=C\c1ccc(N2CCCCC2)o1)C(N)=O	1.33	91.6	-19.0	117.1	12.3	29.6
Cc1ccc(CN2CCN(Cc3ccc4cc(F)ccc4n3)CC2CCO)o1 (configuration not stated)	1.13	125.5	-6.4	104.6	-24.2	2.4
